# From ChEMBL document CHEMBL3588778, “Synthesis and biological evaluation of spirocyclic antagonists of CCR2 (chemokine CC receptor subtype 2)” (Bioorg Med Chem, 2015)
# Assays:
# [1] = target: C-C chemokine receptor type 2 (Mus musculus, UniProt P51683); experiment: Antagonist activity against mouse CCR2B expressed in human U2OS cells co-expressing beta-arrestin assessed as inhibition of mouse CCL2-induced beta-arrestin recruitment pre-incubated for 10 mins before mouse CCL2 stimulation for 90 mins by luminescence based assay; assay type: cell-based
# [2] = target: T1, C-C chemokine receptor type 2 (Homo sapiens, UniProt P41597); experiment: Antagonist activity against human CCR2B expressed in Chem-1 cells assessed as inhibition of human CCL2-induced intracellular calcium flux incubated for 10 mins by Fluo-4 AM dye based intracellular calcium flux assay; assay type: functional, cell-based
# Target sequence in this assay (P41597 whole entry): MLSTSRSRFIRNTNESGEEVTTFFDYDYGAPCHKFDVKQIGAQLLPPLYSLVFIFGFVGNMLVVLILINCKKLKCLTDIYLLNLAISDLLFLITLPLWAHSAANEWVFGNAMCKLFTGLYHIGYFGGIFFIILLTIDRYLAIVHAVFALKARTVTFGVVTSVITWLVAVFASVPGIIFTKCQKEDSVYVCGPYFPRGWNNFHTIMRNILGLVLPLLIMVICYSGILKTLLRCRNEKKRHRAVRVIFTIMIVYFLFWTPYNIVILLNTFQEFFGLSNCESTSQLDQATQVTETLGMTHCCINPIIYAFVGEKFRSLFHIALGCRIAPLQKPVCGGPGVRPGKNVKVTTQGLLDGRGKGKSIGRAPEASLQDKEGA
# [3] = target: T1, C-C chemokine receptor type 2; experiment: Displacement of [125I]-CCL2 from human CCR2 expressed in U2OS cells at 1 uM incubated for 150 mins by scintillation spectrometry; assay type: cell-based
# How it was run: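 Membranes (15 µg protein) from U2OS cells stably expressing human CCR2 were incubated with 0.1 nM 125I-CCL2 for 150 min at 37 C. Buffer was 50 mM Tris-HCl pH 7.4 with 5 mM MgCl2 and 0.1% CHAPS. Test compound was 1 µM and nonspecific binding was defined with 10 µM INCB3344. Bound ligand was separated by filtration on PEI-coated GF/B filters and counted by scintillation. Result given as % displacement.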
# Target sequence in this assay (P41597 whole entry, looked up): as the sequence (P41597 whole entry) above
# [4] = target: T1, C-C chemokine receptor type 2; experiment: Displacement of [125I]-CCL2 from human CCR2 expressed in U2OS cells incubated for 150 mins by scintillation spectrometry; assay type: cell-based
# Target sequence in this assay (P41597 whole entry): as above
# Chain of C-C chemokine receptor type 2 (Mus musculus, UniProt P51683) (P51683 whole entry): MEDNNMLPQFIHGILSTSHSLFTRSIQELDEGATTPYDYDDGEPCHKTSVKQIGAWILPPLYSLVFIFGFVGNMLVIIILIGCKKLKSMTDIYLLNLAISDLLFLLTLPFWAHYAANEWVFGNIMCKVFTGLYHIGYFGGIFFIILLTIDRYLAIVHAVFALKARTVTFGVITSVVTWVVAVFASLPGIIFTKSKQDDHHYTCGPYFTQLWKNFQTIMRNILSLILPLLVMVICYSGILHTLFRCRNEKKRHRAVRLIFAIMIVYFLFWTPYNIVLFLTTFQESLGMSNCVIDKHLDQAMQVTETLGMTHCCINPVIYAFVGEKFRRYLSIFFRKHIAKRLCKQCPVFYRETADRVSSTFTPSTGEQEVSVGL
IC50 [1] [µM],IC50 [2] [µM],inhibition [3] [%],Ki [4] [µM],SMILES
18,1.24,1,–,COc1ccc2c(c1)CCOC21CCN(CCCC(=O)NCc2cc(C(F)(F)F)cc(C(F)(F)F)c2)CC1
4.63,0.353,-7,–,COc1ccc2c(c1)CCOC21CCN(CCC(C(=O)NCc2cc(F)cc(C(F)(F)F)c2)c2ccc(F)cc2)CC1 (stereo not given)
23,–,–,0.002,Cc1ccc(-c2ccc3c(c2)C=C(C(=O)Nc2ccc(C[N+](C)(C)C4CCOCC4)cc2)CCC3)cc1
> 30,6.1,–,–,O=C(NCc1cc(F)cc(C(F)(F)F)c1)C(CCN1CCC2(CC1)OCCc1cc(O)ccc12)c1ccc(F)cc1 (stereo not given)
4.16,0.163,–,–,COc1ccc2c(c1)CCOC21CCN(CCC(C(=O)NCc2cc(C(F)(F)F)cc(C(F)(F)F)c2)c2ccc(F)cc2)CC1 (stereo not given)
> 30,0.18,4,–,O=C(CCCN1CCC2(CC1)OCCc1ccccc12)NCc1cc(F)cc(C(F)(F)F)c1
> 30,0.318,-1,–,COc1ccc2c(c1)CCOC21CCN(CCCC(=O)NCc2cc(F)cc(C(F)(F)F)c2)CC1
11.2,0.089,25,–,O=C(NCc1cc(C(F)(F)F)cc(C(F)(F)F)c1)C(CCN1CCC2(CC1)OCCc1ccccc12)c1ccc(F)cc1 (stereo not given)
24,0.684,10,–,O=C(CCCN1CCC2(CC1)OCCc1ccccc12)NCc1cc(C(F)(F)F)cc(C(F)(F)F)c1
8.01,1.6,9,–,CC1Cc2ccccc2C2(CCN(CCC(C(=O)NCc3cc(F)cc(C(F)(F)F)c3)c3ccc(F)cc3)CC2)O1 (stereo not given)
> 30,12,-10,–,CC1Cc2ccccc2C2(CCN(CCCC(=O)NCc3cc(F)cc(C(F)(F)F)c3)CC2)O1 (stereo not given)
3.3,0.017,–,–,O=C(NCc1cc(C(F)(F)F)cc(C(F)(F)F)c1)C(CCN1CCC2(CC1)OCCc1ccccc12)C1CC1 (stereo not given)
3.63,0.173,7,–,O=C(NCc1cc(F)cc(C(F)(F)F)c1)C(CCN1CCC2(CC1)OCCc1ccccc12)c1ccc(F)cc1 (stereo not given)
3.67,0.462,0,–,CC1Cc2ccccc2C2(CCN(CCC(C(=O)NCc3cc(C(F)(F)F)cc(C(F)(F)F)c3)c3ccc(F)cc3)CC2)O1 (stereo not given)
7.9,7.54,–,–,CC1Cc2ccccc2C2(CCN(CCCC(=O)NCc3cc(C(F)(F)F)cc(C(F)(F)F)c3)CC2)O1 (stereo not given)
